# Reference: the M2OR odorant receptor database
# Where a chain is given by its changes, count along the chain named.
# Legend:
# Conditions in all cases: stereoisomer not certain
# UniProt L7MU75 = target: T1, UniProt L7MU75
# T1 sequence (whole entry): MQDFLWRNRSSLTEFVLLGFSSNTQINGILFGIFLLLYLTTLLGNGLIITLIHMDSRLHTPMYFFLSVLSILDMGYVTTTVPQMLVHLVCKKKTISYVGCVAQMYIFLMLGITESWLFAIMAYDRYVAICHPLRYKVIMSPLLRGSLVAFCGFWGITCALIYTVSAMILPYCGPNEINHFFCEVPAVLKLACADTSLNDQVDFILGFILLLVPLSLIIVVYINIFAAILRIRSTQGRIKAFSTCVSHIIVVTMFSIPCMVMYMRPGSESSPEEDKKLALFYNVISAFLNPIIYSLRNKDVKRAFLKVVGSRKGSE
# Method in brief: (§1)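 Transient luciferase assays in mammalian cell lines were common, though methods varied by source. The values come from published papers and their supplementary material, with extra details from the original authors when needed. Responsive refers to a measured signal the original authors judged statistically different from baseline, and non-responsive (inactive) to the remainder.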
# UniProt L7N210 = target: T2, UniProt L7N210
# T2 sequence (whole entry): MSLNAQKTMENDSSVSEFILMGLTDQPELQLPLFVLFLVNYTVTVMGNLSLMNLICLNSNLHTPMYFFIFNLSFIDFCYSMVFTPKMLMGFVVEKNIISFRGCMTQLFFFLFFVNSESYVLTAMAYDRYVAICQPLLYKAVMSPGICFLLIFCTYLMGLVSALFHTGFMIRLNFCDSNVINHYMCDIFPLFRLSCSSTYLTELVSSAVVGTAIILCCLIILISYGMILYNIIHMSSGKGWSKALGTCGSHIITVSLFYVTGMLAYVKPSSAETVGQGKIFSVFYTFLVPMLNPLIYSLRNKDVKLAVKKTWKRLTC
# Method in brief: as §1
# UniProt Q3KPB0 = target: T3, UniProt Q3KPB0
# T3 sequence (whole entry): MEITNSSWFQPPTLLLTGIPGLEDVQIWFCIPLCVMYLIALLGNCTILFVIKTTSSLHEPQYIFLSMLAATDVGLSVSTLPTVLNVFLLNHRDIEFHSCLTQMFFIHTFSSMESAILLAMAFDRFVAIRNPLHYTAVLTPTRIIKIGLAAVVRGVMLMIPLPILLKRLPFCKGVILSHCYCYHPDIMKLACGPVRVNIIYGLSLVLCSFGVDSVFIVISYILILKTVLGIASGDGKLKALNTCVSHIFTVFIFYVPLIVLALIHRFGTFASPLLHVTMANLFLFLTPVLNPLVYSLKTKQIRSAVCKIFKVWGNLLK
# Method in brief: as §1
# UniProt Q3U0P3 = target: T4, UniProt Q3U0P3
# T4 sequence (whole entry): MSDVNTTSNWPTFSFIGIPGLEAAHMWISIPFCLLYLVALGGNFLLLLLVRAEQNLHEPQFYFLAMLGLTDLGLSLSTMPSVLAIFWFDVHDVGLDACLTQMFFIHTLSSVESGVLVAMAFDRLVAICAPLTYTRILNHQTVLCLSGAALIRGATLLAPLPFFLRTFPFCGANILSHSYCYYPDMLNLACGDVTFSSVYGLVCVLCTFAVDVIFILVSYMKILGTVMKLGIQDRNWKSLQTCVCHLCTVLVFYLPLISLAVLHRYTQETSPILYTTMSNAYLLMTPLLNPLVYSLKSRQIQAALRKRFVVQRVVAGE
# Method in brief: as §1
# UniProt Q7TQU8 = target: T5, UniProt Q7TQU8
# T5 sequence (whole entry): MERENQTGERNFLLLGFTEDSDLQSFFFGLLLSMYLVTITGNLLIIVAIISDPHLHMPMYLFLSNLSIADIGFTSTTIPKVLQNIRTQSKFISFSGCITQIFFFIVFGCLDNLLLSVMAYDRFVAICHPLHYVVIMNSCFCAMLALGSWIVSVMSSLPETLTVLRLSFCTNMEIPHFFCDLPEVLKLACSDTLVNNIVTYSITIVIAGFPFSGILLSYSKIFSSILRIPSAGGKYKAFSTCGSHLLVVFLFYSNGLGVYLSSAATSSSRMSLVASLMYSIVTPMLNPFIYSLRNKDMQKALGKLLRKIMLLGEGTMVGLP
# Method in brief: as §1
# UniProt Q7TQV4 = target: T6, UniProt Q7TQV4
# T6 sequence (whole entry): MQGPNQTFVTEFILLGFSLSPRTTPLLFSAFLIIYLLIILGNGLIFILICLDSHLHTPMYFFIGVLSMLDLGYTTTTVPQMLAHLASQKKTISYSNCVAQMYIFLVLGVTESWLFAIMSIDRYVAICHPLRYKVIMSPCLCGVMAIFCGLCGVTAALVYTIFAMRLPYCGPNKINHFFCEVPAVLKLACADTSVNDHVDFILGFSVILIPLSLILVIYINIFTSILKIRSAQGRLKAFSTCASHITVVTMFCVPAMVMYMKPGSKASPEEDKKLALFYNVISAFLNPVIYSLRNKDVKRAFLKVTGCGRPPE
# Method in brief: as §1
# UniProt Q7TR71 = target: T7, UniProt Q7TR71
# T7 sequence (whole entry): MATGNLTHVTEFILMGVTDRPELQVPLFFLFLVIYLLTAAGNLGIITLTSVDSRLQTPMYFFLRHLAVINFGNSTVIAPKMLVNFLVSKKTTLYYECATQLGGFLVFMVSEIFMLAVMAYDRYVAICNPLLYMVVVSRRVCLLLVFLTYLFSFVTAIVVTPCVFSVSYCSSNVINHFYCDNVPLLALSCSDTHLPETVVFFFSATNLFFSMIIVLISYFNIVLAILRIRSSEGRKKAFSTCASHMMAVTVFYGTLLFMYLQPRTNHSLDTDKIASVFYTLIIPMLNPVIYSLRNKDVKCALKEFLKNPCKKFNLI
# Method in brief: as §1
# UniProt Q7TR79 = target: T8, UniProt Q7TR79
# T8 sequence (whole entry): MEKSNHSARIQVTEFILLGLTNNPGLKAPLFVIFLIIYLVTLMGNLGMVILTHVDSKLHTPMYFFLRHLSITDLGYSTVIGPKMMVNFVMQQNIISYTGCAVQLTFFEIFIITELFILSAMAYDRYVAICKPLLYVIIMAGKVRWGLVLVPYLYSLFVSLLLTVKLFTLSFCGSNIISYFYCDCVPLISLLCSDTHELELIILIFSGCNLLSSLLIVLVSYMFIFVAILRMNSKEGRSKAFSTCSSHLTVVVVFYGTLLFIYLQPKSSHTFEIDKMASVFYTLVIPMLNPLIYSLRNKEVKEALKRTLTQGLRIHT
# Method in brief: as §1
# UniProt Q7TRA1 = target: T9, UniProt Q7TRA1
# T9 sequence (whole entry): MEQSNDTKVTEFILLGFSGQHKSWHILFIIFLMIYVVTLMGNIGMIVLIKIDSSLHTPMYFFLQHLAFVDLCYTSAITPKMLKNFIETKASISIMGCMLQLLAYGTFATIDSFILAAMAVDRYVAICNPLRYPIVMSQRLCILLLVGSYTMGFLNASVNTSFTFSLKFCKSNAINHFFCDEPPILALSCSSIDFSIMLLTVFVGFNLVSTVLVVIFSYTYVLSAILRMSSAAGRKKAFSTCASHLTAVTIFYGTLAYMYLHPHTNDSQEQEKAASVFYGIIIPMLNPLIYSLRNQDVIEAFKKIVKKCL
# Method in brief: as §1
# UniProt Q7TRA2 = target: T10, UniProt Q7TRA2
# T10 sequence (whole entry): T9 sequence (whole entry) with S18A, I86T, I94F, M95I, S112C, V208L, T219I, V221I, V305A
# Method in brief: as §1
# UniProt Q7TRA3 = target: T11, UniProt Q7TRA3
# T11 sequence (whole entry): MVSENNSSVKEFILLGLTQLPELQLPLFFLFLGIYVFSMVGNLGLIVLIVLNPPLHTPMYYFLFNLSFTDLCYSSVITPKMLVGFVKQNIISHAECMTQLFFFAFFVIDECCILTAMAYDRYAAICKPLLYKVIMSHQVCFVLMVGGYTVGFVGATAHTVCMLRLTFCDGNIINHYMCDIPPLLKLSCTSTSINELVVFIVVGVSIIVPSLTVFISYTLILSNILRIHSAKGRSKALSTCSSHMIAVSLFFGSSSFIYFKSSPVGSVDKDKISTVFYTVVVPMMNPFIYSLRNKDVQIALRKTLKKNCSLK
# Method in brief: as §1
# UniProt Q7TRE4 = target: T12, UniProt Q7TRE4
# T12 sequence (whole entry): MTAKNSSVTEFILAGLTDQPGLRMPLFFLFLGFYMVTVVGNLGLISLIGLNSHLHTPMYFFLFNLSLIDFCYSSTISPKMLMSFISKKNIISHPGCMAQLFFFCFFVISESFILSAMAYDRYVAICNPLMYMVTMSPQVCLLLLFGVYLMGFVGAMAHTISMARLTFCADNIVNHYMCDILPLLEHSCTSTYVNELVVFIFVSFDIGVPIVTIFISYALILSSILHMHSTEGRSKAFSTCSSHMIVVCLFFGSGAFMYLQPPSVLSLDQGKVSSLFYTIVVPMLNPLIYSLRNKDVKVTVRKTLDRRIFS
# Method in brief: as §1
# UniProt Q7TRM0 = target: T13, UniProt Q7TRM0
# T13 sequence (whole entry): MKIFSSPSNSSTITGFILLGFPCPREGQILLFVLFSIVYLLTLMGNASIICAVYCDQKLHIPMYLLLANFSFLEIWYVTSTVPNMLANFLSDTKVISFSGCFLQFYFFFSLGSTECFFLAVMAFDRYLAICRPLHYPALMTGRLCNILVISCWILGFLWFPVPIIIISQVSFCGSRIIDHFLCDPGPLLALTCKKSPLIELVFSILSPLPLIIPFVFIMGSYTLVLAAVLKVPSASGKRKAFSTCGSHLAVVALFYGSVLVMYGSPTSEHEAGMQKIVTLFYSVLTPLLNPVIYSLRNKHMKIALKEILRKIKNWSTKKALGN
# Method in brief: as §1
# UniProt Q7TRN9 = target: T14, UniProt Q7TRN9
# T14 sequence (whole entry): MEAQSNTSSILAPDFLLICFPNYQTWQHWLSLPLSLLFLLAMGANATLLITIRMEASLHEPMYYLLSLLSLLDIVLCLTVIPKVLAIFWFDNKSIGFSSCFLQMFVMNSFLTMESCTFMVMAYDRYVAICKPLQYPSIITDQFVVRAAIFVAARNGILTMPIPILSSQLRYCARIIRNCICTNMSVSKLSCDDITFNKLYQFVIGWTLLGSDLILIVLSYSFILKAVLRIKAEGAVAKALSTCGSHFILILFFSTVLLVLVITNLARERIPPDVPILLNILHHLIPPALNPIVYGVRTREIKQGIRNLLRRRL
# Method in brief: as §1
# UniProt L7N0P5 = target: T15, UniProt L7N0P5
# T15 sequence (whole entry): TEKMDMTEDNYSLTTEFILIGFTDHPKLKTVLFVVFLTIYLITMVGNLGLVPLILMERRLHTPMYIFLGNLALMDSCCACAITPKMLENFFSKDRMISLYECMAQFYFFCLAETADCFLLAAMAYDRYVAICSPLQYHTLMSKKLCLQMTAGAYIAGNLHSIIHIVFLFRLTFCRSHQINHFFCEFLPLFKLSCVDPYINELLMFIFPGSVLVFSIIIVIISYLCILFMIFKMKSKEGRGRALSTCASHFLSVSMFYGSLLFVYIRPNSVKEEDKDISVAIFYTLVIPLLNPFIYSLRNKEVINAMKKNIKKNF
# Method in brief: as §1
# 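Note: active if original authors judged signal statistically different from baseline.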
structure (smiles),measurement,setting,value
CCCCCCCCC(=O)O,odorant receptor agonist call,UniProt L7MU75,inactive
same,odorant receptor agonist call,UniProt L7N210,inactive
same,odorant receptor agonist call,UniProt Q3KPB0,inactive
same,odorant receptor agonist call,UniProt Q3U0P3,inactive
same,odorant receptor agonist call,UniProt Q7TQU8,inactive
same,odorant receptor agonist call,UniProt Q7TQV4,inactive
same,odorant receptor agonist call,UniProt Q7TR71,inactive
same,odorant receptor agonist call,UniProt Q7TR79,inactive
same,odorant receptor agonist call,UniProt Q7TRA1,active
same,odorant receptor agonist call,UniProt Q7TRA2,active
same,odorant receptor agonist call,UniProt Q7TRA3,inactive
same,odorant receptor agonist call,UniProt Q7TRE4,inactive
same,odorant receptor agonist call,UniProt Q7TRM0,inactive
same,odorant receptor agonist call,UniProt Q7TRN9,active
CC(C)=CCCC(C)CC=O (configuration not stated),odorant receptor agonist call,UniProt L7MU75,inactive
CC(C)=CC1CC(C)CCO1 (configuration not stated),odorant receptor agonist call,UniProt L7MU75,inactive
Cc1nccnc1C,odorant receptor agonist call,UniProt L7MU75,inactive
same,odorant receptor agonist call,UniProt L7N0P5,active
CC(C)C12CCC(C)(CC1)O2,odorant receptor agonist call,UniProt L7MU75,inactive
CCc1ncc(C)nc1CC,odorant receptor agonist call,UniProt L7MU75,inactive
same,odorant receptor agonist call,UniProt L7N0P5,active
same,odorant receptor agonist call,UniProt L7N210,inactive
same,odorant receptor agonist call,UniProt Q3KPB0,inactive
same,odorant receptor agonist call,UniProt Q3U0P3,inactive
same,odorant receptor agonist call,UniProt Q7TQU8,inactive
same,odorant receptor agonist call,UniProt Q7TR79,inactive
CCCCC(=O)CC,odorant receptor agonist call,UniProt L7MU75,inactive
same,odorant receptor agonist call,UniProt L7N210,inactive
same,odorant receptor agonist call,UniProt Q3KPB0,inactive
same,odorant receptor agonist call,UniProt Q3U0P3,inactive
same,odorant receptor agonist call,UniProt Q7TQU8,inactive
same,odorant receptor agonist call,UniProt Q7TQV4,inactive
same,odorant receptor agonist call,UniProt Q7TR71,inactive
same,odorant receptor agonist call,UniProt Q7TR79,inactive
same,odorant receptor agonist call,UniProt Q7TRA3,inactive
same,odorant receptor agonist call,UniProt Q7TRE4,inactive
CC(O)c1ccccc1 (configuration not stated),odorant receptor agonist call,UniProt L7MU75,inactive
CCC=O,odorant receptor agonist call,UniProt L7MU75,inactive
CCOc1ccccc1,odorant receptor agonist call,UniProt L7MU75,inactive
O=C(Cl)CCCCCCCC(=O)Cl,odorant receptor agonist call,UniProt L7MU75,inactive
COc1nccnc1C(C)C,odorant receptor agonist call,UniProt L7MU75,inactive
same,odorant receptor agonist call,UniProt L7N0P5,active
same,odorant receptor agonist call,UniProt L7N210,inactive
same,odorant receptor agonist call,UniProt Q3KPB0,inactive
same,odorant receptor agonist call,UniProt Q3U0P3,inactive
same,odorant receptor agonist call,UniProt Q7TQU8,inactive
same,odorant receptor agonist call,UniProt Q7TR79,inactive
